What was measured:
PC-3 = experiment: Cytotoxicity against PC3 cell line by MTT assay; format: cell-based; details: Homo sapiens
Tubulin (Homo sapiens) = Tubulin (Homo sapiens) (UniProt P68371+Q9H4B7+P0DPH7+P68366+Q13509+Q71U36+P04350+Q3ZCM7+P07437+P68363+Q9BQE3+Q6PEY2+Q13885+Q9BVA1+Q9BUF5); experiment: Induction of GTP-tubulin polymerization; format: protein-complex assay
How it was run: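 ED50 for induction of tubulin assembly, read by light scattering at 350 nm or by fluorescence in a 96-well format. GTP-tubulin was used unless otherwise stated. Some samples were run with GDP-tubulin and normalized to the GTP-tubulin scale. Some values are single determinations.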

A2780 = experiment: Cytotoxicity against A2780 cell line; format: cell-based; details: Homo sapiens
[1] = Inhibition of growth in epothilone A resistant 1A9-A8 T-beta-274I mutant cell line after 72 hrs by SRB assay; format: functional, cell-based; details: Homo sapiens, 1A9, 72 h
1A9 = experiment: Inhibition of growth in 1A9 cell line after 72 hrs; format: functional, cell-based; details: Homo sapiens, 1A9, 72 h
1A9/ptx-10 = experiment: Inhibition of growth in paclitaxel resistant 1A9-PTX10 F-beta-270V mutant cell line after 72 hrs by SRB assay; format: functional, cell-based; details: Homo sapiens, 1A9/ptx-10, 72 h

| SMILES | IC50 (PC-3) | ED50 (Tubulin (Homo sapiens)) | IC50 (A2780) | IC50 [1] | IC50 (1A9) | IC50 (1A9/ptx-10) |
| --- | --- | --- | --- | --- | --- | --- |
| CC(=O)O[C@H]1C(=O)[C@@]2(C)[C@@H]3[C@H](OC(=O)c4ccccc4)[C@]4(O)C[C@H](OC(=O)[C@H](O)[C@@H](NC(=O)c5ccccc5)c5ccccc5OCCCCCCC(=O)O[C@]35CO[C@@H]5C[C@@H]2O)C(C)=C1C4(C)C | 0.39 µM | 0.85 µM | 2 µM |  |  |  |
| CC(=O)O[C@H]1C(=O)[C@@]2(C)[C@@H]3[C@H](OC(=O)c4ccccc4)[C@]4(O)C[C@H](OC(=O)[C@H](O)[C@@H](NC(=O)c5ccccc5)c5ccccc5OC/C=C/CCCCC(=O)O[C@]35CO[C@@H]5C[C@@H]2O)C(C)=C1C4(C)C | 0.5 µM | 0.93 µM | 1.84 µM |  |  |  |
| COc1cccc(C(=O)O[C@H]2[C@@H]3[C@]45CO[C@@H]4C[C@H](O)[C@@]3(C)C(=O)[C@H](OC(C)=O)C3=C(C)[C@H](C[C@]2(O)C3(C)C)OC(=O)[C@H](O)[C@@H](NC(=O)c2ccccc2)c2ccccc2/C=C/CC(=O)O5)c1 | 0.006 µM | 0.57 µM | 0.0237 µM |  |  |  |
| CC(=O)O[C@H]1C(=O)[C@@]2(C)[C@@H]3[C@H](OC(=O)c4ccccc4)[C@]4(O)C[C@H](OC(=O)[C@H](O)[C@@H](NC(=O)c5ccccc5)c5cccc(c5)CCCCC(=O)O[C@]35CO[C@@H]5C[C@@H]2O)C(C)=C1C4(C)C | 0.57 µM | 1.4 µM | 8.8 µM |  |  |  |
| COc1cccc(C(=O)O[C@H]2[C@@H]3[C@]45CO[C@@H]4C[C@H](O)[C@@]3(C)C(=O)[C@H](OC(C)=O)C3=C(C)[C@H](C[C@]2(O)C3(C)C)OC(=O)[C@H](O)[C@@H](NC(=O)c2ccccc2)c2ccccc2CCCC(=O)O5)c1 |  |  | 0.0231 µM |  |  |  |
| C=CCOc1cccc([C@H](NC(=O)c2ccccc2)[C@@H](O)C(=O)O[C@H]2C[C@@]3(O)[C@@H](OC(=O)c4ccccc4)[C@@H]4[C@]5(OC(=O)C=C)CO[C@@H]5C[C@H](O)[C@@]4(C)C(=O)[C@H](OC(C)=O)C(=C2C)C3(C)C)c1 | 0.55 µM | 1 µM | 1.9 µM |  |  |  |
| C=CC(=O)O[C@@]12CO[C@@H]1C[C@H](O)[C@@]1(C)C(=O)[C@H](OC(C)=O)C3=C(C)[C@@H](OC(=O)[C@H](O)[C@@H](NC(=O)c4ccccc4)c4cccc(C=C)c4)C[C@@](O)([C@@H](OC(=O)c4ccccc4)[C@H]21)C3(C)C | 0.32 µM | 1 µM | 1.7 µM |  |  |  |
| COc1cccc(C(=O)O[C@H]2[C@@H]3[C@]45CO[C@@H]4C[C@H](O)[C@@]3(C)C(=O)[C@H](OC(C)=O)C3=C(C)[C@H](C[C@]2(O)C3(C)C)OC(=O)[C@H](O)[C@@H](NC(=O)c2ccccc2)c2ccccc2C/C=C/C(=O)O5)c1 | 0.0082 µM | 0.22 µM | 0.0177 µM |  |  |  |
| CC(=O)O[C@H]1C(=O)[C@@]2(C)[C@@H]3[C@H](OC(=O)c4ccccc4)[C@]4(O)C[C@H](OC(=O)[C@H](O)[C@@H](NC(=O)c5ccccc5)c5ccccc5OCCCCCC(=O)O[C@]35CO[C@@H]5C[C@@H]2O)C(C)=C1C4(C)C | 0.051 µM | 0.76 µM | 0.98 µM |  |  |  |
| CC(=O)O[C@H]1C(=O)[C@@]2(C)[C@@H]3[C@H](OC(=O)c4ccccc4)[C@]4(O)C[C@H](OC(=O)[C@H](O)[C@@H](NC(=O)OC(C)(C)C)c5ccccc5/C=C/CC(=O)O[C@]35CO[C@@H]5C[C@@H]2O)C(C)=C1C4(C)C | 0.0032 µM | 0.49 µM | 0.0014 µM |  |  |  |
| CC(=O)O[C@H]1C(=O)[C@@]2(C)[C@@H]3[C@H](OC(=O)c4ccccc4)[C@]4(O)C[C@H](OC(=O)[C@H](O)[C@@H](NC(=O)c5ccccc5)c5cccc(c5)OCCCC(=O)O[C@]35CO[C@@H]5C[C@@H]2O)C(C)=C1C4(C)C | 0.053 µM | 1.4 µM | 0.7 µM |  |  |  |
| COc1cccc(C(=O)O[C@H]2[C@@H]3[C@]45CO[C@@H]4C[C@H](O)[C@@]3(C)C(=O)[C@H](OC(C)=O)C3=C(C)[C@H](C[C@]2(O)C3(C)C)OC(=O)[C@H](O)[C@@H](NC(=O)OC(C)(C)C)c2ccccc2/C=C/CC(=O)O5)c1 | 0.011 µM | 0.35 µM | > 0.006 µM |  |  |  |
| C=CCOc1ccccc1[C@H](NC(=O)c1ccccc1)[C@@H](O)C(=O)O[C@H]1C[C@@]2(O)[C@@H](OC(=O)c3ccccc3)[C@@H]3[C@]4(OC(=O)C=C)CO[C@@H]4C[C@H](O)[C@@]3(C)C(=O)[C@H](OC(C)=O)C(=C1C)C2(C)C | 2.8 µM | 1.2 µM | 17.8 µM |  |  |  |
| C=CCCOc1ccccc1[C@H](NC(=O)c1ccccc1)[C@@H](O)C(=O)O[C@H]1C[C@@]2(O)[C@@H](OC(=O)c3ccccc3)[C@@H]3[C@]4(OC(=O)C=C)CO[C@@H]4C[C@H](O)[C@@]3(C)C(=O)[C@H](OC(C)=O)C(=C1C)C2(C)C | > 13.2 µM | 2.7 µM | 19.8 µM |  |  |  |
| COc1cccc(C(=O)O[C@H]2[C@@H]3[C@]45CO[C@@H]4C[C@H](O)[C@@]3(C)C(=O)[C@H](OC(C)=O)C3=C(C)[C@H](C[C@]2(O)C3(C)C)OC(=O)[C@H](O)[C@@H](NC(=O)OC(C)(C)C)c2ccccc2CCCC(=O)O5)c1 | 0.0013 µM | 0.22 µM | 0.00049 µM |  |  |  |
| CC(=O)O[C@H]1C(=O)[C@@]2(C)[C@H]([C@H](OC(=O)c3ccccc3)[C@]3(O)C[C@H](OC(=O)[C@H](O)[C@@H](NC(=O)c4ccccc4)c4ccccc4)C(C)=C1C3(C)C)[C@]1(OC(C)=O)CO[C@@H]1C[C@@H]2O [PACLITAXEL] | 0.005 µM | 0.5 µM |  | 0.0215 µM | 0.0048 µM | 0.157 µM |
| CC(=O)O[C@H]1C(=O)[C@@]2(C)[C@@H]3[C@H](OC(=O)c4ccccc4)[C@]4(O)C[C@H](OC(=O)[C@H](O)[C@@H](NC(=O)c5ccccc5)c5ccccc5OC/C=C/CCC(=O)O[C@]35CO[C@@H]5C[C@@H]2O)C(C)=C1C4(C)C | 0.055 µM | 0.9 µM | 0.83 µM |  |  |  |
| CC(=O)O[C@H]1C(=O)[C@@]2(C)[C@@H]3[C@H](OC(=O)c4ccccc4)[C@]4(O)C[C@H](OC(=O)[C@H](O)[C@@H](NC(=O)c5ccccc5)c5cccc(c5)OCCCCCC(=O)O[C@]35CO[C@@H]5C[C@@H]2O)C(C)=C1C4(C)C | 1 µM | 3.4 µM | 3.6 µM |  |  |  |
| CC(=O)O[C@H]1C(=O)[C@@]2(C)[C@@H]3[C@H](OC(=O)c4ccccc4)[C@]4(O)C[C@H](OC(=O)[C@H](O)[C@@H](NC(=O)c5ccccc5)c5ccccc5OC/C=C/CCCC(=O)O[C@]35CO[C@@H]5C[C@@H]2O)C(C)=C1C4(C)C | 0.09 µM | 0.53 µM | 0.44 µM |  |  |  |
| CC(=O)O[C@H]1C(=O)[C@@]2(C)[C@@H]3[C@H](OC(=O)c4ccccc4)[C@]4(O)C[C@H](OC(=O)[C@H](O)[C@@H](NC(=O)c5ccccc5)c5ccccc5/C=C/CC(=O)O[C@]35CO[C@@H]5C[C@@H]2O)C(C)=C1C4(C)C | 0.0031 µM | 0.33 µM | 0.0005 µM |  |  |  |
| CC(=O)O[C@H]1C(=O)[C@@]2(C)[C@@H]3[C@H](OC(=O)c4ccccc4)[C@]4(O)C[C@H](OC(=O)[C@H](O)[C@@H](NC(=O)OC(C)(C)C)c5ccccc5CCCC(=O)O[C@]35CO[C@@H]5C[C@@H]2O)C(C)=C1C4(C)C | 0.0015 µM | 0.18 µM | 0.00065 µM |  |  |  |
| CC(=O)O[C@H]1C(=O)[C@@]2(C)[C@@H]3[C@H](OC(=O)c4ccccc4)[C@]4(O)C[C@H](OC(=O)[C@H](O)[C@@H](NC(=O)c5ccccc5)c5ccccc5OCCCCC(=O)O[C@]35CO[C@@H]5C[C@@H]2O)C(C)=C1C4(C)C | 0.013 µM | 0.23 µM | 0.028 µM |  |  |  |
| C=CC(=O)O[C@@]12CO[C@@H]1C[C@H](O)[C@@]1(C)C(=O)[C@H](OC(C)=O)C3=C(C)[C@@H](OC(=O)[C@H](O)[C@@H](NC(=O)c4ccccc4)c4ccccc4C=C)C[C@@](O)([C@@H](OC(=O)c4ccccc4)[C@H]21)C3(C)C | 0.275 µM | 1.4 µM | 1.6 µM |  |  |  |
| C=CCCC(=O)O[C@@]12CO[C@@H]1C[C@H](O)[C@@]1(C)C(=O)[C@H](OC(C)=O)C3=C(C)[C@@H](OC(=O)[C@H](O)[C@@H](NC(=O)c4ccccc4)c4cccc(OCC=C)c4)C[C@@](O)([C@@H](OC(=O)c4ccccc4)[C@H]21)C3(C)C | 2.6 µM | 1.8 µM | 2.52 µM |  |  |  |
| C=CCc1ccccc1[C@H](NC(=O)c1ccccc1)[C@@H](O)C(=O)O[C@H]1C[C@@]2(O)[C@@H](OC(=O)c3ccccc3)[C@@H]3[C@]4(OC(=O)C=C)CO[C@@H]4C[C@H](O)[C@@]3(C)C(=O)[C@H](OC(C)=O)C(=C1C)C2(C)C | 0.55 µM | 1.4 µM | 1.3 µM |  |  |  |
| C=CCCCC(=O)O[C@@]12CO[C@@H]1C[C@H](O)[C@@]1(C)C(=O)[C@H](OC(C)=O)C3=C(C)[C@@H](OC(=O)[C@H](O)[C@@H](NC(=O)c4ccccc4)c4cccc(OCC=C)c4)C[C@@](O)([C@@H](OC(=O)c4ccccc4)[C@H]21)C3(C)C | 4.6 µM | 2.2 µM | 7.4 µM |  |  |  |
| CC(=O)O[C@H]1C(=O)[C@@]2(C)[C@@H]3[C@H](OC(=O)c4ccccc4)[C@]4(O)C[C@H](OC(=O)[C@H](O)[C@@H](NC(=O)c5ccccc5)c5cccc(c5)OC/C=C\C(=O)O[C@]35CO[C@@H]5C[C@@H]2O)C(C)=C1C4(C)C | 0.58 µM | 4.6 µM | 6.3 µM |  |  |  |
